Compound activity from PubChem.
PLC-beta3 inh = inhibitors of human phospholipase C beta3; Q01970; Purified PLC-beta3, fluorogenic substrate, fluorescence; inhibition, % at 12.2 µM; actives 0.18% (n = 370,000); in the data active means inhibition above about 11%;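 further: 0% = median of compound wells on plate and 100% = full blocker control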
PLCg1 inh = inhibitors of human phospholipase C gamma1. P19174. purified PLC-gamma1, fluorogenic substrate, fluorescence. inhibition, % at 12.2 µM. actives 0.84% (n = 370,000)
sPLA2-III inh = Inhibits HGIII-sPLA2 liposome hydrolysis, primary screen; QFRET BODIPY PC-A2 liposome hydrolysis, fluorescence; inhibition, % at 12.2 µM; actives 0.56% (n = 370,000); AID 743126;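 active means inhibition above mean plus 3 SD of compounds lying within the high and low control bounds, cut at about 19% in these data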;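 further: 0% = median of test compound wells and 100% = no enzyme DMSO wells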
TbMetRS inhib = blocks T. brucei methionyl-tRNA synthetase activity | purified T. brucei MetRS, ATP depletion, Kinase-Glo luminescence | actives 0.4% (n = 360,000) | inhibition, % at 11.9 µM | AID 624268;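 active means inhibition above a per-plate cutoff of the control wells' mean inhibition plus 3 SD, cut at about 5.5% in these data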;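 further: 0% = DMSO wells median and 100% = median of wells with control inhibitor compound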
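Material: parasite MetRS enzyme / Replication: singlicate, one well per compound / Signal: luminescence of leftover ATP / Schedule: 2 h aminoacylation at 25 °C after 15 min preincubation / Medium: HEPES-MgCl2-KCl buffer plus DTT, spermine, BSA, pyrophosphatase / Doses: 11.9 µM single point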
PLCgamma1 ctr = counter-screen for PLC-beta3 inhibitors: inhibitors of human PLC-gamma1; shares compounds with PLCg1 inh; purified PLC-gamma1, fluorogenic substrate, fluorescence; inhibition, % at 12.3 µM; actives 3.1% (n = 3,300)
PLCbeta3 conf = confirmation of human PLC-beta3 inhibitors | shares compounds with PLCg1 inh | purified PLC-beta3, fluorogenic substrate fluorescence | inhibition, % at 12.3 µM | actives 1% (n = 3,300) | AID 743261; in the data active means inhibition above about 11%
* marks the source's active call; other numbers are inactive results; i = inactive; . = no result shown. Compounds with a hit are over-represented: about 1.9% of the library has one in this group of screens. Unless noted, no stated cut-off is given here; in the data, active means inhibition above about 9.5%; inactive means the rest.

SMILES | PLC-beta3 inh | PLCg1 inh | sPLA2-III inh | TbMetRS inhib | PLCgamma1 ctr | PLCbeta3 conf
COc1ccc(CNC(=O)CSc2nc3ccc(OC)cc3[nH]2)cc1 | 2.2 | 4.5 | -7.5 | 3.2 | . | .
COc1cccc2c(NCc3ccccc3)nc(-n3c(N)nc4ccccc43)nc12 | -1.3 | 0.6 | -2.0 | . | . | .
C=C1c2cccc(O)c2C(O)=C2C(=O)[C@]3(O)C(O)=C(C(N)=O)C(=O)[C@@H](N(C)C)[C@@H]3[C@@H](O)[C@H]12 | -33.0 | 15.3* | -0.1 | 0.8 | -159.7 | -188.1
CC(C)C(CCNC1CCN(C)CC1)c1ccc(Cl)cc1 (stereo not given) | 4.7 | 3.3 | -0.6 | -1.1 | . | .
COc1cc([N+](=O)[O-])ccc1NC(=O)CC1SC(=Nc2ccc(F)cc2)N(CCC2=CCCCC2)C1=O (stereo not given) | 1.2 | 2.2 | -4.2 | -0.3 | . | .
O=C1c2ccc(Oc3ccc([N+](=O)[O-])cc3)cc2C(=O)N1CCO | 1.6 | 3.1 | 3.3 | 0.0 | . | .
O=C(NCc1ccc(F)cc1)C(C(=O)NCc1ccc(F)cc1)c1ncc(C(F)(F)F)cc1Cl | 7.7 | 13.1* | 10.4 | 0.1 | -1.0 | 1.0
COP(=O)(O)C(C)NC(=O)OCc1ccccc1 (stereo not given) | -5.6 | 3.7 | 6.4 | . | . | .
Cc1cccc(NC(=O)CCc2ccccc2)c1C | 3.5 | 11.7* | 1.4 | -1.4 | -10.2 | 0.0
CCOC(=O)c1csc(NNC=O)n1 | 11.2* | 0.8 | 0.8 | 0.3 | -5.6 | -1.4
COc1cccc(-c2ccc3ncnc(NCc4ccc5c(c4)OCO5)c3c2)c1 | 11.8* | 10.9* | 4.1 | -0.2 | -8.3 | -4.9
C=CC[C@@H](CC(=O)N[C@@H](CO)Cc1ccccc1)C(=O)N[C@H](COC(=O)[C@@H](CC=C)Cc1ccc(F)cc1)C(C)(C)C | 3.5 | 0.0 | -22.9 | 0.5 | . | .
CCOc1ccc(C(=O)NCCC2=CCCCC2)cc1OCC | 5.2 | 11.1* | 6.5 | 1.0 | -4.7 | 0.4
CC(C)C(NC(=O)CCNC(=O)c1ccc([N+](=O)[O-])cc1)c1nc2ccccc2[nH]1 (stereo not given) | -6.9 | 0.0 | 0.7 | 0.1 | . | .
Cc1ccc(NC(=O)COC(=O)c2nn(C)cc2Cl)cc1 | -3.8 | 3.7 | -1.5 | -0.4 | . | .
COC(=O)[C@]12C[C@H](CC(=O)N3CCCCC3)C(=O)N(Cc3ccccc3)C1=C[C@H](C(C)C)O[C@@H]2C1CC1 | 13.0* | 8.1 | 0.9 | . | -5.2 | -2.7
Cc1cccc(N2CCN(S(=O)(=O)c3cc4c(cc3Cl)NC(=O)CO4)CC2)c1C | 1.1 | 10.4* | -5.6 | 0.2 | 1.6 | -2.7
OC(COc1ccc(Cl)cc1)CN1CCCCC1 (stereo not given) | 0.1 | -2.5 | 13.4 | 0.0 | . | .
Cn1c(SCCc2ccccc2)nnc1-c1ccco1 | -1.5 | 0.8 | 8.5 | . | . | .
Cc1ccccc1CNc1ncnc2cc(Cl)ccc12 | -13.7 | -3.8 | 3.4 | 1.1 | . | .
Nc1nc(Sc2ccc([N+](=O)[O-])cc2[N+](=O)[O-])n[nH]1 | -0.6 | 9.5* | 1.4 | 1.9 | 3.5 | 2.5
Nn1c(SCC(=O)Nc2ccccc2-c2ccccc2)nnc1-c1cc(-c2ccc(Cl)cc2)n[nH]1 | -0.1 | 1.6 | -9.2 | . | . | .
COC(=O)C(C(=O)N1CCN(C)CC1)C1CCCCCC1 (stereo not given) | 0.2 | 0.2 | 0.1 | -1.3 | . | .
Nc1cccnc1Oc1ccccc1F | -3.4 | 1.1 | -4.4 | 0.1 | . | .
Cc1cc(NC(=O)c2ccc3c(c2)OCO3)ccc1NC(=O)c1ccccc1 | 12.0* | 4.0 | 4.3 | 0.0 | -6.1 | 15.4*
SMILES | PLC-beta3 inh | PLCg1 inh | sPLA2-III inh | TbMetRS inhib | PLCgamma1 ctr | PLCbeta3 conf
COc1ccc(OCc2nnc(SCC(=O)N3c4ccccc4Sc4ccc(Cl)cc43)o2)cc1 | 0.0 | 9.6* | 3.2 | -0.4 | 8.8 | 4.1
O=C(CSc1nc(=O)n(Cc2ccccn2)c2c1CCC2)Nc1ccc(F)cc1F | 7.4 | 13.0* | 14.4 | -0.1 | -2.4 | 1.0
Nc1nonc1-c1nc2ccccc2n1Cc1ccc(Cl)cc1 | -5.8 | 10.6* | 11.4 | -1.0 | -8.3 | -6.4
C[C@H]1c2cccc(O)c2C(O)=C2C(=O)C3(O)C(O)=C(C(N)=O)C(=O)[C@@H](N(C)C)[C@@H]3[C@@H](O)[C@@H]21 (stereo not given in full) | -45.2 | -33.5 | 14.7 | -1.1 | . | .
CCOC(=O)c1ccc(NC(=O)CSc2nnc(SCc3cccc4ccccc34)s2)cc1 | 8.7 | 12.1* | -1.2 | . | -4.8 | -6.6
Cn1c(=O)c2[nH]c(SCC(=O)NCCc3ccc(F)cc3)nc2n(C)c1=O | -0.9 | 0.1 | 0.5 | . | . | .
COc1ccc2c(c1)CN1CN(Cc3ccc(F)cc3)S(=O)(=O)CC21 (stereo not given) | -16.2 | -12.2 | 3.2 | . | . | .
O=C(Cc1ccccc1)NCCCN1CCN(CCCNC(=O)Cc2ccccc2)CC1 | 5.4 | 11.4* | 0.8 | -0.1 | -4.7 | -3.1
O=C(C[n+]1ccn(-c2ccccc2)c1)c1ccc([N+](=O)[O-])cc1 | -5.6 | 0.4 | 0.5 | -0.3 | . | .
O=C(Nc1cccc2ccccc12)c1ccccc1 | 1.2 | 10.2* | -5.2 | 0.6 | -70.8 | -1.7
COc1ccc(OC)c(S(=O)(=O)N2CCCCC2C(=O)N2CCN(CCO)CC2)c1 (stereo not given) | -0.2 | 1.5 | 1.5 | . | . | .
COC(=O)C1CN(Cc2cn(CCOC(C)=O)nn2)CCS(=O)(=O)N1Cc1ccc(C)cc1 (stereo not given) | 2.2 | -1.3 | 1.4 | . | . | .
CC(=O)c1cnc2sccn2c1=O | 10.5 | 13.6* | 10.3 | -0.3 | -4.7 | -2.1
CCCS(=O)(=O)NC(=O)C1(C)CCN(C(=O)c2cc(C)on2)C1 (stereo not given) | 5.9 | 9.5* | -1.6 | -0.1 | 0.4 | 0.4
O=C(Nc1cnn(Cc2ccc(F)cc2)c1)C(c1ccccc1)c1ccccc1 | 7.6 | 10.4* | -47.5 | 0.0 | -4.6 | -0.3
CCOc1ccc(-n2c(SCc3nc4ccccc4[nH]3)nnc2-c2cccc(Cl)c2)cc1 | -3.8 | -5.0 | -6.3 | . | . | .
COc1ccnc2c1c(=O)n(Cc1ccc(Cl)cc1Cl)c(=O)n2C | -3.8 | 9.8* | -0.6 | -0.3 | -13.6 | -9.1
CCc1ccc(N2C(=O)CN(CC(=O)OC)C2=S)cc1 | 8.3 | 1.5 | -49.1 | 0.5 | . | .
Cc1nn(C(C)C(=O)O)c(C)c1[N+](=O)[O-] (stereo not given) | 3.7 | 1.0 | 2.3 | -0.4 | . | .
O=C(NCCC1=CCCCC1)c1ccc2c(c1)N(Cc1ccccc1)C(=O)CS2 | 9.0 | 10.8* | -10.4 | -0.1 | -1.2 | -6.7
CC(OC(=O)c1cccc(S(=O)(=O)N2CCCCC2)c1)C(=O)NCC1CCCCC1 (stereo not given) | -0.4 | 9.9* | 5.7 | -0.3 | 4.0 | 3.0
Cc1cc(C)nc(Nc2nc3ccccc3[nH]2)n1 | 9.5 | 13.5* | 10.9 | 0.1 | -5.9 | -2.1
Cc1ccc(C(C)C)cc1S(=O)(=O)NCc1cccnc1 | 3.3 | 9.9* | -3.8 | 0.2 | -5.9 | -3.6
